Source: PubChem (several laboratories)
RBBP9 inhibitor = inhibitors of human serine hydrolase RBBP9; inhibition, % at 7.94 µM; 0.2% of 220,000 active; AID 1515; recombinant RBBP9, FP-Rh probe fluorescence polarization;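 active = inhibition above the campaign mean of all tested compounds plus 3 SD, cut at about 14% in these data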;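 note: plate controls were DMSO wells with RBBP9 for no effect and wells lacking RBBP9 protein for full effect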
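System: RBBP9 protein / Buffer or medium: Tris/NaCl buffer pH 8.0 with 0.1% Pluronic / Probe or stimulus: Serine-hydrolase probe FP-Rh, 375 nM pre-mixing / Dosing: 7.94 µM single dose, 0.794% DMSO / Times: enzyme-compound preincubation 30 min, then probe labeling 45 min, 25 °C / Technique: fluorescence polarization (mP), excitation 525 nm, emission 598 nm / Replication: singlicate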
EBV gp42 inh = EBV gp42 inhibition | Q1HVG2 | Fluorescence polarization binding assay, mP read-out | inhibition, % (tested at 21.74 µM) | 0.42% of 220,000 active; in the data active = inhibition above about 50%
Target sequence (Q1HVG2 whole entry, looked up): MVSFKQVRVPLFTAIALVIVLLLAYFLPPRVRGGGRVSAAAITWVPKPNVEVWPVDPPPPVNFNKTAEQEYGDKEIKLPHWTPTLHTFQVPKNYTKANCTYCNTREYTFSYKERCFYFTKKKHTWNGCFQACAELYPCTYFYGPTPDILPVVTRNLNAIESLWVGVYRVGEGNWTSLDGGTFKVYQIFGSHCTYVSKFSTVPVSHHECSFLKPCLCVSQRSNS
WT yeast gro inh = growth inhibition of WT yeast, mitochondrial fusion screen; 2.1% of 190,000 active; inhibition, % at 10 µM; AID 1362; mitochondrial fusion phenotypic screen, WT strain; in the data active = inhibition above about 58%; tested in S. cerevisiae
14-3-3 Bad PPI = disrupts binding of bovine 14-3-3 zeta to phospho-Bad peptide | P63103 | AID 781 | inhibition, % at 21.7 µM | 0.71% of 220,000 active | TR-FRET 14-3-3zeta/Dy647-pBad peptide displacement, 1 h;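 active = inhibition above about 70%, limit read from the data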;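 note: 0% = full 14-3-3 plus peptide FRET controls and 100% = background without 14-3-3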
p47phox inh = p47phox (human) inhibition; P14598; p47phox/p22phox peptide binding, fluorescence polarization, 2 h; inhibition, % at 24.7 µM; 0.53% of 220,000 active; AID 1274;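 note: 0% = p47phox with labelled peptide and 100% = labelled peptide alone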
Target sequence (P14598 whole entry, looked up): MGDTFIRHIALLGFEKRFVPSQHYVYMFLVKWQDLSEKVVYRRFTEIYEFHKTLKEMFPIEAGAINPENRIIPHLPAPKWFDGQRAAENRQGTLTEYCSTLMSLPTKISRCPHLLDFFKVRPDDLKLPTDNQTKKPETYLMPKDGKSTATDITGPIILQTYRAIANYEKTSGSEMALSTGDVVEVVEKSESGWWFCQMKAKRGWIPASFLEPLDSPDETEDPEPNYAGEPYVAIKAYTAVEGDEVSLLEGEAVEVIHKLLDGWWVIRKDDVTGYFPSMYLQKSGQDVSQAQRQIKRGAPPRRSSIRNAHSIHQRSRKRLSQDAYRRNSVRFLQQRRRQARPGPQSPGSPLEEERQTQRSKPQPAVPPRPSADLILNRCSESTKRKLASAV
eIF4E-4G inh = blocks eIF4E binding to eIF4G | P63073+Q04637 | TR-FRET eIF4E-eIF4GI(517-606) binding, 2 h | inhibition, % at 21.7 µM | 0.37% of 220,000 active | AID 782;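 note: 0% = full FRET control wells and 100% = background wells lacking eIF4GI fragment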
The depositor's hits bear a star; [ ] = remark or other dose. Most compounds without a hit are left out; they make up all but 3.7% or so of the library.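 Rule for the calls, unless noted: active = inhibition above about 30% (limit read from the data); inactive = the rest.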

How did COc1ccc(F)cc1C(=O)C1CCCN(Cc2cnc(N3CCCC3)s2)C1 (stereo not drawn) do in these assays?
RBBP9 inhibitor: -6.8; EBV gp42 inh: 3.4; WT yeast gro inh: 16.0; 14-3-3 Bad PPI: 4.1; p47phox inh: 4.2; eIF4E-4G inh: -2.5

How did C/C(CCN1CCc2nc(-c3ccccc3)c(-c3ccccc3)cc2C1)=N\OC[C@@H](C)[C@H](OCc1ccccc1)C(C)C do in these assays?
RBBP9 inhibitor: -18.5; EBV gp42 inh: -13.2; WT yeast gro inh: 60.8*; 14-3-3 Bad PPI: 5.3; p47phox inh: -14.1; eIF4E-4G inh: 2.4

What do the screens show for `COc1cc2c(C(=O)N3CCOCC3)c(CSc3ccccc3)n(C)c2cc1Br`?
RBBP9 inhibitor: -12.2; EBV gp42 inh: 13.2; WT yeast gro inh: 60.0*; 14-3-3 Bad PPI: -4.9; p47phox inh: 1.1; eIF4E-4G inh: -1.1

What do the screens show for `O=C(N=Nc1c(O)[nH]c2ccc(Br)cc12)c1ccccc1-n1cccc1`?
RBBP9 inhibitor: -2.9; EBV gp42 inh: -1.9; WT yeast gro inh: 83.3*; 14-3-3 Bad PPI: -1.6; p47phox inh: -5.7; eIF4E-4G inh: -13.0

Results for CC1=CC2=NC(=O)/C(=C\c3cc(C)n(-c4ccccc4)c3C)C(=N)N2O1 ?
RBBP9 inhibitor: 12.3; EBV gp42 inh: -11.9; WT yeast gro inh: 4.0; 14-3-3 Bad PPI: -22.6; p47phox inh: -7.1; eIF4E-4G inh: 80.3*[fluorescence artefact?]

How did CCN1CCN(Cc2ccc(NC(=O)c3ccc(C)c(NC(=O)c4nccn4C)c3)cc2C(F)(F)F)CC1 do in these assays?
EBV gp42 inh: -13.7; 14-3-3 Bad PPI: -2.7; p47phox inh: 1.9; eIF4E-4G inh: -9.6

Results for CCC(C)n1c(SCc2ccccc2)nc2ccsc2c1=O (stereo not drawn) ?
RBBP9 inhibitor: -6.4; EBV gp42 inh: -15.3; WT yeast gro inh: 64.5*; 14-3-3 Bad PPI: 6.4; p47phox inh: -8.5; eIF4E-4G inh: 2.7

Results for Cc1ccc(C)c(N2CCN(c3ccc(N4C(=O)COCC4=O)cc3[N+](=O)[O-])CC2)c1 ?
RBBP9 inhibitor: -3.5; EBV gp42 inh: -15.4; WT yeast gro inh: 3.9; 14-3-3 Bad PPI: -5.0; p47phox inh: -9.9; eIF4E-4G inh: -5.5

How did CC1(c2nnc(-c3ccccc3)o2)CC(c2cccnc2)=NO1 (stereo not drawn) do in these assays?
EBV gp42 inh: -3.8; 14-3-3 Bad PPI: -5.8; p47phox inh: -29.5; eIF4E-4G inh: -5.2

How did CN(C)c1cccc2c(S(=O)(=O)N3CCOCC3)cccc12 do in these assays?
RBBP9 inhibitor: -3.8; EBV gp42 inh: -0.2; WT yeast gro inh: 11.7; 14-3-3 Bad PPI: -2.2; p47phox inh: 58.8*; eIF4E-4G inh: 6.8

Results for CN1C(=O)NC(c2ccccc2)C2=C1CN(c1ccc3ccccc3c1)C2=O (stereo not drawn) ?
RBBP9 inhibitor: -5.7; EBV gp42 inh: -2.3; WT yeast gro inh: -16.5; 14-3-3 Bad PPI: 83.8*; p47phox inh: 25.1; eIF4E-4G inh: -40.0

How did Cc1ccc(CSc2ncnc3c2cnn3Cc2ccccc2)cc1 do in these assays?
RBBP9 inhibitor: -1.9; EBV gp42 inh: -8.4; WT yeast gro inh: 76.1*; 14-3-3 Bad PPI: -0.2; p47phox inh: 11.0; eIF4E-4G inh: -9.5

Results for COc1ccc(Cn2c(O)c(C=Nc3ccc(C)cc3)c3ccccc3c2=O)cc1 ?
RBBP9 inhibitor: -7.2; EBV gp42 inh: -11.3; WT yeast gro inh: -2.6; 14-3-3 Bad PPI: -11.4; p47phox inh: -109.7; eIF4E-4G inh: -0.3

What do the screens show for `C/C(=N\O)c1ccc2c3c([nH]c2c1)CCCC3`?
RBBP9 inhibitor: 0.4; WT yeast gro inh: 73.8*

Results for CCOc1ccccc1NC(=O)C(NCC1CCCCC1)c1ccccc1 (stereo not drawn) ?
RBBP9 inhibitor: -2.0; EBV gp42 inh: -7.2; WT yeast gro inh: 73.9*; 14-3-3 Bad PPI: -12.6; p47phox inh: 1.4; eIF4E-4G inh: 4.4

Results for Cc1c(/C(O)=C2/C(=O)C(=O)N(CCN(C)C)C2c2ccc(C(C)C)cc2)cnn1-c1ccccc1 (stereo not drawn) ?
RBBP9 inhibitor: -5.4; EBV gp42 inh: -20.2; 14-3-3 Bad PPI: 87.9*; p47phox inh: -1.3; eIF4E-4G inh: 0.0

What do the screens show for `COc1ccc(C=C2c3ccccc3C(=O)c3ccccc32)c(OC)c1`?
RBBP9 inhibitor: -8.7; EBV gp42 inh: -13.7; 14-3-3 Bad PPI: 8.7; p47phox inh: -9.2; eIF4E-4G inh: -0.1

What do the screens show for `O=[N+]([O-])c1cc(S(=O)(=O)N2CCOCC2)ccc1N1CCCC1`?
RBBP9 inhibitor: -6.2; EBV gp42 inh: -21.2; WT yeast gro inh: 17.2; 14-3-3 Bad PPI: -1.1; p47phox inh: -4.2; eIF4E-4G inh: -1.1

How did Cc1cc(Cl)ccc1OC(C)C(=O)Nc1ccccc1N1CCOCC1 (stereo not drawn) do in these assays?
RBBP9 inhibitor: -7.0; EBV gp42 inh: -44.9; WT yeast gro inh: 72.8*; 14-3-3 Bad PPI: -6.2; p47phox inh: -35.7; eIF4E-4G inh: 3.2

What do the screens show for `CCCCN(C)C(=O)C1CCN(CCCc2ccccc2)CC1`?
RBBP9 inhibitor: -2.6; EBV gp42 inh: -16.9; WT yeast gro inh: 5.4; 14-3-3 Bad PPI: 79.6*; p47phox inh: -3.9; eIF4E-4G inh: 16.9

What do the screens show for `CCOC(=O)c1c(C)sc(Sc2ccc(Cl)cc2[N+](=O)[O-])c1OC`?
RBBP9 inhibitor: -2.0; EBV gp42 inh: -9.9; WT yeast gro inh: 75.9*; 14-3-3 Bad PPI: -3.4; p47phox inh: -12.7; eIF4E-4G inh: -1.6

Results for O=C(O)C(c1ccccc1)C(c1ccccc1)c1ccccc1 (stereo not drawn) ?
RBBP9 inhibitor: -2.9; EBV gp42 inh: -8.0; WT yeast gro inh: -8.1; 14-3-3 Bad PPI: -10.9; p47phox inh: 6.8; eIF4E-4G inh: 0.7

What do the screens show for `N#C/C(=C\C1=C(N2CCOCC2)C(=C/c2cccc([N+](=O)[O-])c2)/CC1)C(=O)Nc1ccccc1F`?
RBBP9 inhibitor: -8.3; EBV gp42 inh: 85.8*; WT yeast gro inh: 13.4; 14-3-3 Bad PPI: 5.1; p47phox inh: -254.1; eIF4E-4G inh: -1.1

Results for O=C(NC1CCCC1)C1CCCN1C(=O)Oc1ccccc1 (stereo not drawn) ?
RBBP9 inhibitor: -8.7; EBV gp42 inh: -5.0; WT yeast gro inh: 5.5; 14-3-3 Bad PPI: -6.1; p47phox inh: -1.9; eIF4E-4G inh: 0.3
